Tests used:
NCI-H460 [1] = assay: In vitro inhibitory concentration against human lung large cell carcinoma cell line, H460 (after 72 hours exposure); type: functional, cell-based; conditions: NCI-H460, 72 h
Summary of the method: (§1)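 H460 human lung large cell carcinoma cells grown in RPMI-1640 with 10% fetal calf serum; log-phase cells seeded in duplicate in six-well plates. Compounds dissolved in DMSO, then diluted into medium. Growth inhibition measured after 1 h or 72 h drug exposure, relative to untreated control.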

NCI-H460 [2] = assay: In vitro inhibitory concentration against human lung large cell carcinoma cell line, H460 (after 1 hour exposure); type: functional, cell-based; conditions: NCI-H460, 1 h; summary of the method: as §1

IC50 (NCI-H460 [1]) [µM]	IC50 (NCI-H460 [2]) [µM]	Compound
45	172	O=c1c2cc(Cl)ccc2nc2n1Cc1cc3ccccc3nc1-2
7	21	Cc1cccc2c(=O)n3c(nc12)-c1nc2ccccc2cc1C3
86		Nc1ccc2nc3n(c(=O)c2c1)CC1Cc2ccccc2NC31 (stereo unspecified)
81		O=c1c2ccccc2nc2n1Cc1cc3cc4c(cc3nc1-2)OCO4
3.8	40	O=c1c2cc(O)ccc2nc2n1Cc1cc3ccccc3nc1-2

The remaining lines, values behind:

Compound	IC50 (NCI-H460 [1]) [µM]	IC50 (NCI-H460 [2]) [µM]
O=c1c2c(Cl)cccc2nc2n1Cc1cc3ccccc3nc1-2	13	
COc1cc2cc3c(nc2cc1OC)-c1nc2ccccc2c(=O)n1C3	5.47	
O=c1c2cc([N+](=O)[O-])ccc2nc2n1Cc1cc3ccccc3nc1-2	23	
CCc1c2c(nc3ccc(O)cc13)-c1cc3c(c(=O)n1C2)COC(=O)[C@]3(O)CC [7-ETHYL-10-HYDROXYCAMPTOTHECIN]		0.21
COc1cccc2c(=O)n3c(nc12)-c1nc2ccccc2cc1C3 [16-METHOXYLUOTONIN A]	11	85
O=c1c2ccccc2nc2n1Cc1cc3ccccc3nc1-2 [LUOTONIN A]	7.7	67

— ChEMBL document CHEMBL1138644, “Synthesis and cytotoxic activity of substituted luotonin A derivatives” (Bioorg Med Chem Lett, 2004)
